Results on 8 compounds are retold here after ChEMBL document CHEMBL4049415, “Kinetin Riboside and Its ProTides Activate the Parkinson's Disease Associated PTEN-Induced Putative Kinase 1 (PINK1) Independent of Mitochondrial Depolarization” (J Med Chem, 2017).

Data set [1] addresses Serine/threonine-protein kinase PINK1, mitochondrial (Homo sapiens) (UniProt Q9BXM7). The data set is described as follows: Activation of FLAG tagged PINK1 (unknown origin) expressed in Flp-In TRex HEK293 cells co-expressing wild-type Parkin assessed as Parkin Ser65 phosphorylation at 50 uM after 24 hrs in absence of CCCP by immunoblotting analysis. The format is cell-based.

The target of data set [2] is T1, cathepsin A (lysosomal protective protein) (Homo sapiens, UniProt P10619).
T1 sequence (P10619 whole entry): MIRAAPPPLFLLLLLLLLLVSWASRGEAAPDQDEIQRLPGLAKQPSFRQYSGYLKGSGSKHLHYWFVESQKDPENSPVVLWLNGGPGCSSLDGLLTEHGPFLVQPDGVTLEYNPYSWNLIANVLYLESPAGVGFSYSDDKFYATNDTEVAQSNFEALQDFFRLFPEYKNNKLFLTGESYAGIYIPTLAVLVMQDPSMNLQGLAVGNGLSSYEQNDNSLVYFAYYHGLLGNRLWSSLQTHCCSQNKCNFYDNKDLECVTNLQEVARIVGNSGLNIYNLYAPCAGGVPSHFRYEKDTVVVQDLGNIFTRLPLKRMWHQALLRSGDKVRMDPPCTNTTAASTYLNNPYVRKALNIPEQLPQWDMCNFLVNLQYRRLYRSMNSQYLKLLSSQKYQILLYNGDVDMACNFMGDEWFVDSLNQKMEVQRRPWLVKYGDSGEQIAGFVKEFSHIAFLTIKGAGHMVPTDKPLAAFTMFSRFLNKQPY
In words: (§1) Stability in pH 7.4 trizma buffer assessed as cathepsin A (unknown origin)-mediated compound hydrolysis by measuring parent compound remaining at 5.0 mg measured after 12 hrs by 31P-NMR spectroscopic analysis. The note with it: cathepsin A in trizma buffer, pH 7.4, read-out: Stability. The format is ADME.

Data set [3] addresses T2, Lysosomal protective protein (Homo sapiens, UniProt P10619).
T2 sequence (P10619 whole entry): T1 sequence (P10619 whole entry)
The data set is described as follows: Drug level in pH 7.4 trizma buffer treated with phenyl(Isopropoxy-L-alaninyl) kinetin riboside phosphoramidate assessed as cathepsin A (unknown origin)-mediated metabolite formation at 5.0 mg measured after 2 to 12 hrs by 31P-NMR spectroscopic analysis. The format is ADME.

Data set [4] addresses T2, Lysosomal protective protein. In words: Stability in pH 7.4 trizma buffer assessed as cathepsin A (unknown origin)-mediated compound hydrolysis at 5.0 mg measured after 15 mins by 31P-NMR spectroscopic analysis. Format: ADME. The note with it: pH 7.4, 0.25 h.
The subject of data set [5] is Serum. In words: Metabolic stability of the compound in mouse serum at 5.0 mg measured at even intervals over 11 hrs by 31P-NMR spectroscopic analysis. Format: ADME, cell-free. In short, it runs like this: (§2)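 Serum stability: 5.0 mg in DMSO-d6 and D2O, thawed human or mouse serum added in the NMR tube. 31P NMR at 37 °C, spectra immediately, at 30 min, then at even intervals over 11 h. Controls were compound without serum, and serum without compound.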

The target of data set [6] is T2, Lysosomal protective protein. In words: Prodrug activation in pH 7.4 trizma buffer assessed as cathepsin A (unknown origin)-mediated kinetin riboside monophosphate metabolite formation at 5.0 mg measured after 48 hrs by 31P-NMR spectroscopic analysis. The format is ADME. Particulars: pH 7.4, 48 h.
Data set [7] relates to Serum. In words: Metabolic stability of compound in human serum at 5.0 mg measured at even intervals over 11 hrs by 31P-NMR spectroscopic analysis. Format: ADME, cell-free. The procedure, abridged:
as §2

Data set [8] is described as follows: Chemical stability of compound in pH 1 buffer at 5.0 mg measured at every 20 mins over 12 hrs by 31P-NMR spectroscopic analysis. The note with it: pH 1, 12 h. Format: physicochemical. The procedure, abridged:
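Acid stability: 5 mg in methanol-d4 mixed with pH 1 buffer (equal parts 0.2 M HCl and 0.2 M KCl). 31P NMR at 37 °C, spectra every 20 min over 12 h; persistence of parent phosphorus peaks followed.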

The target of data set [9] is T2, Lysosomal protective protein. The description is as §1. Format: ADME. Particulars: in vivo, pH 7.4, 12 h.
The target is the same in data set [10]. The data set is described as follows: Drug metabolism in pH 7.4 trizma buffer assessed as cathepsin A (unknown origin)-mediated (S)-2-((((2R,3S,4R,5R)-5-(6-(furan-2-ylmethylamino)-9H-purin-9-yl)-3,4-dihydroxytetrahydrofuran-2-yl)methoxy)oxidophosphorylamino)propanoate formation at 5.0 mg measured after 2 to 12 hrs by 31P-NMR spectroscopic analysis. Format: ADME.

In data set [11] the target is Serine/threonine-protein kinase PINK1, mitochondrial (Homo sapiens) (UniProt Q9BXM7). The data set is described as follows: Activation of FLAG tagged PINK1 (unknown origin) expressed in Flp-In TRex HEK293 cells co-expressed with wild-type Parkin assessed as Parkin Ser65 phosphorylation at 10 uM by immunoblotting analysis. The note with it: TDE = time-dependent effect. Format: cell-based. In general terms: Immunoblotting shows a protein as a band on a membrane.
Serine/threonine-protein kinase PINK1, mitochondrial (Homo sapiens), sequence (Q9BXM7 whole entry): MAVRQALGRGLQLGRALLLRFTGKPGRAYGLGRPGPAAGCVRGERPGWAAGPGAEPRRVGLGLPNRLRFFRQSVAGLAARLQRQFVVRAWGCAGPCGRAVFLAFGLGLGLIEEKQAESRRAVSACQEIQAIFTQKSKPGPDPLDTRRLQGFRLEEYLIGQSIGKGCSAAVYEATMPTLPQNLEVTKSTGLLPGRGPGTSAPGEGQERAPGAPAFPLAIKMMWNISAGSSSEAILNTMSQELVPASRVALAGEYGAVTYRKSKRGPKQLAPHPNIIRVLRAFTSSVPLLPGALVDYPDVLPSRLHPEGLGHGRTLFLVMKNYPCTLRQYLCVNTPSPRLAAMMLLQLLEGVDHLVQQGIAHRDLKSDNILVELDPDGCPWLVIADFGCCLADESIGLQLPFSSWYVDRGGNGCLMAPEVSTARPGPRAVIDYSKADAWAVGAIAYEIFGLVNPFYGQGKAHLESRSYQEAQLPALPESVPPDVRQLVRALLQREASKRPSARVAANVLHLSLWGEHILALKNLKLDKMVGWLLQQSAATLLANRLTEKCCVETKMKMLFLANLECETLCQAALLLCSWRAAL

Data set [12] shares this target. In words: Activation of FLAG tagged PINK1 (unknown origin) expressed in Flp-In TRex HEK293 cells co-expressing wild-type Parkin assessed as Parkin Ser65 phosphorylation at 50 uM in absence of CCCP by immunoblotting analysis. The format is cell-based. Particulars: TDE = time-dependent effect.
For data set [13] the target is unchanged. The data set is described as follows: Activation of FLAG tagged PINK1 (unknown origin) expressed in Flp-In TRex HEK293 cells co-expressed with Parkin S65A mutant assessed as Parkin phosphorylation at 50 uM in absence of CCCP by immunoblotting analysis. Format: cell-based.

Structures are written as SMILES. Activity calls are given as the source filed them. The calls are words filed in the database; no cut-off is given here.

Turning to `C[C@H](NP(=O)(OC[C@H]1O[C@@H](n2cnc3c(NCc4ccco4)ncnc32)[C@H](O)[C@@H]1O)Oc1ccccc1)C(=O)OC(C)(C)C` (stereo partly drawn), the outcome in data set [1] was inactive. For the same compound, the remaining at 12 h in [2] worked out at 50%.
Regarding `OC[C@H]1O[C@@H](n2cnc3c(NCc4ccco4)ncnc32)[C@H](O)[C@@H]1O`, in data set [1], the outcome was Active.
Turning to `c1coc(CNc2ncnc3[nH]cnc23)c1`, the outcome in data set [1] was inactive.
For `C[C@H](NP(=O)(O)OC[C@H]1O[C@@H](n2cnc3c(NCc4ccco4)ncnc32)[C@H](O)[C@@H]1O)C(=O)O`, in [3], the Drug metabolism entry is “Metabolite_Detected”.
With `CC(C)OC(=O)[C@H](C)NP(=O)(OC[C@H]1O[C@@H](n2cnc3c(NCc4ccco4)ncnc32)[C@H](O)[C@@H]1O)Oc1ccccc1` (stereo partly drawn), the Stability result in [4] is “Stable”; in the data set with Serum [5], “Stable”; in the data set with Serum [7], “Stable”; in data set [8], “Stable”; in data set [9], “Unstable”. Also, the Drug metabolism entry in [6] and in data set [10] was “Metabolite_Detected” throughout. In addition, the result in [1] was Active.
`N#CC(C#N)=NNc1cccc(Cl)c1`: the Activity entry in data set [11] is “Tde”.
`C[C@H](NP(=O)(OC[C@H]1O[C@@H](n2cnc3c(NCc4ccco4)ncnc32)[C@H](O)[C@@H]1O)Oc1ccccc1)C(=O)OCc1ccccc1` (stereo partly drawn): the Activity entry in [12] was “Tde”. The result in [1] was Active. The result in [13] was inactive.
Regarding `COC(=O)[C@H](C)NP(=O)(OC[C@H]1O[C@@H](n2cnc3c(NCc4ccco4)ncnc32)[C@H](O)[C@@H]1O)Oc1ccccc1` (stereo partly drawn), the result in data set [1] was Active.
